Laboratory results reported in ChEMBL document CHEMBL1914459 (Bioorg Med Chem Lett, 2011).

Assays:
[1] = biological target: T1, Prostaglandin D2 receptor 2 (Homo sapiens, UniProt Q9Y5Y4); experiment: Displacement of [3H]PGD2 from human CRTH2 receptor
T1 sequence (Q9Y5Y4 whole entry): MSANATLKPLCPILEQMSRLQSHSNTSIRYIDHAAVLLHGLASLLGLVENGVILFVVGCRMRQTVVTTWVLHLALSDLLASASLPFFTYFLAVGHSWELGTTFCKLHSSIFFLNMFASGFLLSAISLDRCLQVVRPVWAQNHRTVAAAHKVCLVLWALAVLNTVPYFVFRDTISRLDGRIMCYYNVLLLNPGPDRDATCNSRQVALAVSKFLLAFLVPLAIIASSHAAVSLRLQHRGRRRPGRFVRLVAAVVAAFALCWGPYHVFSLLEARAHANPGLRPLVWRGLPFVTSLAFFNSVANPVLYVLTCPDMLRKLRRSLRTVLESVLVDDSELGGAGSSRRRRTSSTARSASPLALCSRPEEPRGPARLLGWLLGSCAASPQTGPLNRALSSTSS
Procedure, shortened: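 Radioligand binding with ³H-PGD₂ as the labelled ligand; IC₅₀ reported as mean of n >2 measurements.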

[2] = Lipophilicity, log D of the compound at pH 7.4; conditions: buffer
[3] = Intrinsic clearance in rat hepatocytes assessed as per 1 x 10^6 cells
[4] = Inhibition of human recombinant aldose reductase 2 after 15 mins by spectrophotometry analysis

Row | Compound | IC50 [1] [nM] | logD [2] | hepatocyte CLint [3] [µL/min/1e6 cells] | IC50 [4] [nM]
1 | CCS(=O)(=O)Nc1cccc2c1c(Oc1ccc(Cl)cc1)c(C)n2CC(=O)O | 36 | – | – | –
2 | Cc1c(Sc2ccc(Cl)cc2)c2c(Cl)nccc2n1CC(=O)O | 32 | 0.9 | – | –
3 | Cc1c(Sc2ccc(Cl)cc2)c2cc(Cl)c(C#N)cc2n1CC(=O)O | 178 | – | 29 | –
4 | Cc1ccc2c(c1)c([S+]([O-])c1ccc(Cl)cc1)c(C)n2CC(=O)O (stereo not given) | 1000 | 0.1 | < 5 | –
5 | Cc1c(Sc2ccc(Cl)cc2)c2c(-c3ccccc3)cccc2n1CC(=O)O | 1 | 2.6 | 25 | –
6 | Cn1c(CC(=O)O)c(Sc2ccccc2)c2ccccc21 | 794 | – | – | –
7 | Cc1c(Sc2ccc(Cl)cc2)c2cc(S(C)(=O)=O)ccc2n1CC(=O)O | 71 | 0.5 | – | –
8 | Cc1c(Oc2ccc(Cl)cc2)c2c(-c3ccccc3)cccc2n1CC(=O)O | 4 | – | 14 | –
9 | Cc1ccc2c(c1)c(S(=O)(=O)c1ccc(Cl)cc1)c(C)n2CC(=O)O | 26 | 0.1 | – | 6310
10 | Cc1ccc2c(c1)c(S(=O)(=O)c1c(Cl)cccc1Cl)c(C)n2CC(=O)O | 126 | – | – | –
11 | Cc1ccc2c(c1)c(Sc1ccccc1Cl)c(C)n2CC(=O)O | 2.6 | 1.7 | 24 | 11200
12 | Cc1ccc2c(c1)c(S(=O)(=O)c1cccc(Cl)c1)c(C)n2CC(=O)O | 79 | – | – | –
13 | Cc1c(Sc2ccc(Cl)cc2)c2c(-c3nccs3)cccc2n1CC(=O)O | 3.5 | – | – | –
14 | Cc1c(Sc2ccc(Cl)cc2)c2c(S(C)(=O)=O)cccc2n1CC(=O)O | 11 | 0.6 | – | –
15 | Cc1c(Oc2ccc(Cl)cc2)c2cc(F)ccc2n1CC(=O)O | 5 | 1.3 | < 3 | –
16 | Cc1ccc2c(n1)c(Sc1ccc(Cl)cc1)c(C)n2CC(=O)O | 56 | 0.4 | – | –

Row | Compound | IC50 [1] [nM] | logD [2] | hepatocyte CLint [3] [µL/min/1e6 cells] | IC50 [4] [nM]
17 | Cc1c(Sc2ccc(Cl)cc2)c2c(-c3cnccn3)cccc2n1CC(=O)O | 0.6 | 0 | 12 | –
18 | Cc1ccc2c(c1)c(Sc1cccc(Cl)c1)c(C)n2CC(=O)O | 3 | 1.9 | 31 | 3160
19 | Cc1ccc2c(c1)c(S(=O)(=O)c1ccccc1Cl)c(C)n2CC(=O)O | 178 | – | 21 | –
20 | Cc1c(Sc2ccc(Cl)cc2)c2cc(Cl)ccc2n1C(C)C(=O)O (stereo not given) | 501 | – | – | –
21 | CCN(C(C)=O)c1cccc2c1c(Sc1ccc(Cl)cc1)c(C)n2CC(=O)O | – | 1.6 | – | –
22 | Cc1c(S(=O)(=O)c2ccc(Cl)cc2)c2cc(F)ccc2n1CC(=O)O | 7.1 | -0.2 | < 3 | –
23 | CC(=O)Nc1ccc2c(c1)c(Sc1ccc(Cl)cc1)c(C)n2CC(=O)O | 56 | 0.2 | 8 | –
24 | CC(=O)Nc1cccc2c1c(Oc1ccc(Cl)cc1)c(C)n2CC(=O)O | 18 | -1.4 | – | –
25 | CNC(=O)c1cccc2c1c(Sc1ccc(Cl)cc1)c(C)n2CC(=O)O | 45 | -0.9 | < 3 | –
26 | Cc1c(Sc2ccc(Cl)cc2)c2ccc(Cl)cc2n1CC(=O)O | 42 | 2.5 | 64 | 2000
27 | Cc1c(Sc2ccc(Cl)cc2)c2cc(Cl)ccc2n1Cc1nnn[nH]1 | 1470 | – | – | –
28 | O=C(O)Cn1cc(Sc2ccc(Cl)cc2)c2cc(Cl)ccc21 | 89 | – | – | –
29 | Cc1c(Oc2ccc(Cl)cc2)c2cc(C(F)(F)F)ccc2n1CC(=O)O | 11 | 2.3 | – | –
30 | Cc1c(Sc2ccc(Cl)cc2)c2ccc(S(C)(=O)=O)cc2n1CC(=O)O | 159 | 0.8 | < 3 | –
31 | Cc1c(Sc2ccc(Cl)cc2)c2cccc(Cl)c2n1CC(=O)O | 60 | 2 | 75 | 11200
